# From PubChem BioAssay
# Activity calls are given as the source filed them.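 How the source made its calls, unless noted: active means viability at or below 10% of carrier control in both of two separate runs; inconclusive means viability at or below 10% in only one of the two runs; inactive means the rest.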
# What was measured:
# [1] = reduced viability of SK-BR-3 breast cancer cells – cell-based, 24 h, human, pilot screen (AID 572); settings: SK-BR-3 viability, CellTiter-Glo luminescence, at 10 µM, stronger effect = lower value;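 further: compound exposure lasted between 18 and 24 h rather than exactly 24 h; 100% = carrier-treated control wells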
# [2] = HUVEC growth inhibition – cell-based, human, primary screen (AID 575;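 active means viability at or below 30% in both replicate assays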;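 further: 100% = median of untreated cell wells with 0.1% DMSO on each plate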); settings: HUVEC proliferation, CellTiter-Glo luminescence, 72 h; at 10 µM; stronger effect = lower value
# How it was run: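 Material: primary human umbilical vein endothelial cells / Schedule: 72 h exposure, 37 °C, 5% CO2, 30 min RT equilibration / Signal: ATP-based CellTiter-Glo luminescent read / Read-out basis: percent of median DMSO-control luminescence / Control set: 32 DMSO-only cell-control wells (high), 32 MePR drug-control wells (low) per plate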
# [3] = H69AR cell proliferation blockers – human, duplicate replicates, primary screen (AID 580;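 active means viability at or under a set limit in both replicates, limit being median viability minus 3 SD, cut at about 48% in these data, passing the limit was not always enough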;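 further: 100% = mean luminescence of untreated wells and 0% = no signal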); settings: H69AR lung tumor cells viability, ATP luminescence, 72 h; at 10 µM; stronger effect = lower value
# [4] = MRP1 drug-resistance reversers in H69AR cells – cell-based, doxorubicin co-treatment, pilot screen (AID 601;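 active means viability loss from added drug above about 55%, and viability with drug at most 40%, in both replicates, limit read from the data, passing the limit was not always enough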); settings: CellTiter-Glo, 72 h, at 10 µM; for differential viability (reversal): stronger effect = higher value
# [5] = yeast transport mutant growth inhibition pilot in 384-well plates, post-Golgi transport modulator project (AID 636; in the data active means inhibition above about 31%); settings: absorbance 615 nm, about 18 h, stronger effect = higher value
# [6] = growth suppression of yeast trafficking mutant, preliminary HTS, modulators of trafficking downstream of Golgi apparatus project, 1536-format plate, OD 615 nm (AID 637; in the data active means inhibition above about 30%); settings: yeast transport mutant growth, absorbance 615 nm, 18 h; stronger effect = higher value
# [7] = H69AR cells + 2 uM doxorubicin, measured here: viability with 2 uM doxorubicin, stronger effect = lower value
# [8] = H69AR cells, compound alone cytotoxicity
Structure (SMILES),viability [1],viability [2],viability [3],differential viability (reversal) ([4]; H69AR cells + 2 uM doxorubicin),"viability [4, 7] [%]","viability [4, 8] [%]",inhibition [5],inhibition [6]
c1ccc(-c2nc3ccccc3nc2-c2ccccn2)nc1,89% (inactive),107% (inactive),89.5% (inactive),-9.55% (inactive),99.1,89.5,-1.17% (inactive),0.98% (inactive)
Cc1ccc(S(=O)(=O)NC(=O)NN2CCCCCC2)cc1,112% (inactive),81.1% (inactive),114% (inactive),14% (inactive),100,114,-3.38% (inactive),4.17% (inactive)
Cc1cc(C)n(-c2nc3c(c(=O)[nH]c(=O)n3C)n2Cc2ccc(F)cc2)n1,93% (inactive),113% (inactive),96.5% (inactive),8.69% (inactive),87.8,96.5,-4.19% (inactive),-1.45% (inactive)
CN(CCc1ccccn1)c1ncnc2[nH]ncc12,102% (inactive),116% (inactive),97.6% (inactive),9.97% (inactive),87.6,97.6,-6.62% (inactive),-2.36% (inactive)
CCn1c(SCc2cc(=O)[nH]c3ccccc23)nc2c1c(=O)n(C)c(=O)n2C,95% (inactive),109% (inactive),92% (inactive),-3.81% (inactive),95.8,92,0.68% (inactive),-2.18% (inactive)
Cc1ccc(-c2ccc(SCC(=O)Nc3nonc3C)nn2)cc1,94% (inactive),81.8% (inactive),88.8% (inactive),-4.68% (inactive),93.5,88.8,-7.57% (inactive),-0.55% (inactive)
COc1ccc(OC)c(NC(=O)CS(=O)(=O)c2ccccc2)c1,124% (inactive),94.7% (inactive),86.3% (inactive),-7.39% (inactive),93.7,86.3,-6.3% (inactive),0.91% (inactive)
Cc1nc(SCC(=O)Nc2cc(C)on2)c2c3c(sc2n1)CCCC3,66.5% (inactive),78.5% (inactive),30.4% (active),6.21% (inactive),24.2,30.4,-2.97% (inactive),-1.11% (inactive)
CCOc1ccc(NC(=O)Cn2nnc(-c3ccccc3F)n2)cc1,105% (inactive),100% (inactive),94.6% (inactive),7.41% (inactive),87.2,94.6,-4.42% (inactive),-2.3% (inactive)
Cc1ccc(CCNC(=O)C2CCC(=O)N2C2CCCC2)cc1 (stereo not drawn),79% (inactive),99.7% (inactive),94.9% (inactive),13% (inactive),81.9,94.9,-2.08% (inactive),0% (inactive)
CCCn1nnc(NCc2ccc(OCc3cccs3)c(OC)c2)n1,88% (inactive),106% (inactive),96.5% (inactive),1.02% (inactive),95.5,96.5,-6.44% (inactive),2.36% (inactive)
COC(=O)CCC(NC(=O)c1cc(-c2ccc3c(c2)OCCO3)oc1C)C(=O)OC (stereo not drawn),91% (inactive),74.8% (inactive),85.3% (inactive),3.48% (inactive),81.9,85.3,-6.44% (inactive),0.81% (inactive)
COC(=O)CS(=O)(=O)c1nnc([C@H](Cc2ccccc2)NC(=O)OC(C)(C)C)o1,77.5% (inactive),3.82% (active),1.21% (active),0.515% (inactive),0.69,1.21,-5.45% (inactive),-12.3% (inactive)
COc1ccc(CCN2C(=O)CC(N3CCN(S(=O)(=O)c4ccccc4)CC3)C2=O)cc1 (stereo not drawn),103% (inactive),107% (inactive),96.7% (inactive),-9.06% (inactive),106,96.7,2.05% (inactive),-0.36% (inactive)
FC(F)(F)c1ccc(Sc2nnc(-c3cccs3)n2CC2CCCO2)nc1 (stereo not drawn),68% (inactive),104% (inactive),94.5% (inactive),6.06% (inactive),88.4,94.5,-8.22% (inactive),2% (inactive)
CCCCc1nc(NCCN2CCOCC2)c(C#N)c2c1COC(C)(C)C2,76% (inactive),94.1% (inactive),91.6% (inactive),4.02% (inactive),87.5,91.6,5.48% (inactive),6.77% (inactive)
Cc1cc(C)nc(N2CCC(C(=O)Nc3ccc(Oc4ccccc4)cc3)CC2)n1,67% (inactive),105% (inactive),88.9% (inactive),0.65% (inactive),88.2,88.9,-8.36% (inactive),1.09% (inactive)
CCOc1ccc(-c2nc(N)ncc2-c2ccccc2)c(O)c1,136% (inactive),95.3% (inactive),65.3% (inactive),-14.3% (inactive),79.6,65.3,-5.95% (inactive),-8.1% (inactive)

Structure (SMILES),viability [1],viability [2],viability [3],differential viability (reversal) ([4]; H69AR cells + 2 uM doxorubicin),"viability [4, 7] [%]","viability [4, 8] [%]",inhibition [5],inhibition [6]
Cc1cccc(NC(=O)CSc2nnc(-c3ccccc3C)o2)c1,87% (inactive),107% (inactive),75.4% (inactive),3.35% (inactive),72,75.4,-5.95% (inactive),-7.27% (inactive)
CCOC(=O)c1c(C)[nH]c(C)c1C(=O)COC(=O)CNC(=O)c1ccc(OCC)cc1,96% (inactive),77.9% (inactive),88.3% (inactive),4.05% (inactive),84.2,88.3,-2.34% (inactive),-0.66% (inactive)
COc1ccc2c(C)nc(Nc3nc(C)cc(C)n3)nc2c1,84% (inactive),114% (inactive),87.3% (inactive),-6.58% (inactive),93.9,87.3,-6.08% (inactive),0% (inactive)
COc1ccccc1C1N(c2ccc(F)cc2)C(=O)C2CCCN21 (stereo not drawn),102% (inactive),111% (inactive),108% (inactive),17.8% (inactive),90.1,108,-5.07% (inactive),-1.27% (inactive)
CN(C)C(=O)COc1ccc2cc(-c3ccccc3)c(=O)oc2c1,93% (inactive),98.1% (inactive),90.7% (inactive),-2.2% (inactive),92.9,90.7,-7.12% (inactive),-4.18% (inactive)
CCOc1ccc(CCNc2nc3c(c(=O)n(C)c(=O)n3C)n2CC)cc1OCC,108% (inactive),101% (inactive),88.9% (inactive),1.88% (inactive),87,88.9,-1.73% (inactive),3.27% (inactive)
CC(=O)Nc1nc(=S)ss1,135% (inactive),103% (inactive),87.5% (inactive),-8.28% (inactive),95.7,87.5,-1.3% (inactive),-0.33% (inactive)
COc1cccc(NC(=O)N2CCC(N3CCCCC3)CC2)c1,92% (inactive),88.2% (inactive),94.5% (inactive),-2.56% (inactive),97.1,94.5,-4.29% (inactive),-0.49% (inactive)
COc1ccc(CNc2oc(-c3cccc4ccccc34)nc2C#N)cc1,85% (inactive),95.5% (inactive),96.9% (inactive),-4.35% (inactive),101,96.9,-4.93% (inactive),-0.18% (inactive)
COCCCN1C(=O)C(=O)/C(=C(/O)c2ccc(OC)cc2)C1c1ccc(O)c(OC)c1 (stereo not drawn),104% (inactive),109% (inactive),103% (inactive),6.55% (inactive),96.9,103,-2.53% (inactive),-1.45% (inactive)
CCCC(OC(=O)CN1C(=O)COc2ccccc21)C(=O)NC1CCCC1 (stereo not drawn),63% (inactive),107% (inactive),91.7% (inactive),1.34% (inactive),90.3,91.7,-7.12% (inactive),3.09% (inactive)
COc1cccc(N2C(=O)N(c3ccccc3Cl)C3CS(=O)(=O)CC32)c1 (stereo not drawn),93% (inactive),106% (inactive),98% (inactive),9.28% (inactive),88.7,98,-6.71% (inactive),3.45% (inactive)
CC(C)Oc1ccc2c(=O)c(-c3ccccc3)coc2c1,121% (inactive),87% (inactive),89.7% (inactive),6.81% (inactive),82.8,89.7,-1.04% (inactive),-0.17% (inactive)
CC(NC(=O)NC12CC3CC(CC(C3)C1)C2)C1CCCO1 (stereo not drawn),80% (inactive),103% (inactive),103% (inactive),10.1% (inactive),93.4,103,-3.7% (inactive),1.27% (inactive)
N#Cc1c(N)n(CCOC(=O)c2cccc(Br)c2)c2nc3ccccc3nc12,111% (inactive),75.6% (inactive),96.4% (inactive),3.64% (inactive),92.8,96.4,-10.1% (inactive),3.55% (inactive)
O=C(Cn1c(-c2cncs2)nc2ccccc21)NC1CCCC1,96% (inactive),103% (inactive),106% (inactive),19.1% (inactive),86.5,106,-4.05% (inactive),5.09% (inactive)
CCOC(=O)C1=C(C)NC(C)=C(C(=O)OC)C1c1cccc(Cl)c1Cl (stereo not drawn),86% (inactive),11.2% (active),72% (inactive),4.92% (inactive),67.1,72,11.3% (inactive),13.2% (inactive)
COc1ccc(-c2noc(CCCOc3ccccc3)n2)cc1OC,78% (inactive),103% (inactive),93.7% (inactive),-7.4% (inactive),101,93.7,-1.92% (inactive),4.91% (inactive)
